Compound activity (PubChem)
The sample as a whole holds a higher share of hits than the screen did.
PostGolgi yeast – growth inhibition of a yeast mutant, post-Golgi transport screen | post-Golgi transport phenotypic cell assay | inhibition, % at 10 µM | hit rate 0.9% among 98,000 | AID 739;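 note: yeast cells grown in 1536-well plates; yeast grown about 18 h at 30C before absorbance read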
BB579 growth dn – chemicals that inhibit yeast BB579 growth in restrictive medium (lifespan-shortening candidates). S. cerevisiae BB579 growth, OD615, 48 h. inhibition, % at 10 µM. hit rate 0.51% among 140,000. AID 804;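 active = inhibition above a set limit, 3 SD over the mean compound inhibition, cut at about 44% in these data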
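Test system: Saccharomyces cerevisiae DeaD strain BB579, replicative lifespan model yeast | Buffer or medium: Restrictive CSMM-D medium | Doses: One dose, 10 µM compound with 0.25% DMSO | Incubation: 48 h exposure, 30 °C | Detection: Culture absorbance at 615 nm | Control set: Amphotericin B at 10 µg/mL as positive control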
PostGolgi ctrl – inhibits growth of the yeast control strain; hit rate 5% among 98,000; AID 738; efflux-deficient yeast background strain, growth absorbance A615, 16 h; inhibition, % at 10 µM
Yeast lifespan up – extends the lifespan of yeast; S. cerevisiae growth with nicotinamide, OD615; deaD strain in restrictive glucose medium; inhibition of the nicotinamide effect, % at 10 µM; hit rate 0.68% among 130,000; AID 775;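 active = inhibition above a set limit, placed 3 SD over the median of all compounds, cut at about 26% in these data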;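 note: 0% = nicotinamide-treated wells and 100% = cells grown without nicotinamide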
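Material: Modified budding yeast, DeaD strain | Medium: Restrictive glucose medium | Probe or stimulus: 1.5 mM nicotinamide | Dosing: Single dose 10 µM compound, 0.25% DMSO | Times: 48 h at 30 °C | Technique: OD615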
An asterisk follows results filed as active; x = no result given. Cut-off read from the data, not from the text of the source, unless noted: active = inhibition above about 30%; inactive = the rest.

SMILES	PostGolgi yeast	BB579 growth dn	PostGolgi ctrl	Yeast lifespan up
O=[N+]([O-])c1ccc2nccn2c1	3	-35	17	8
O=C(Cc1ccc(Br)cc1)c1ccc(O)cc1O	-3	-5	30*	-12
CCCCC(=O)c1ccc(O)cc1O	x	-21	x	x
O=C(NCc1ccc2c(c1)OCO2)c1ccc(-c2ccc(Cl)cc2)o1	16	-23	70*	-6
O=C(/C=C/c1cccc([N+](=O)[O-])c1)Nc1ccc(NC(=O)c2cccs2)cc1	x	-33	x	-3
CCOC(=O)c1c(NS(=O)(=O)Cc2ccccc2)sc2c1CCCC2	6	-88	36*	12
CCN1CCN(c2ccc(NC(=O)c3cccc(OCc4ccccc4)c3)cc2)CC1	-2	-6	0	-9
COCc1cc(Sc2ccc(Br)cc2)nc(-c2ccccc2)n1	-3	-26	11	-13
Cc1cc(NC(c2ccc(Cl)cc2)c2ccc3cccnc3c2O)no1 (centres undefined)	7	95*	7	-33
CCn1c(SCC(=O)N2c3ccccc3Sc3ccccc32)nnc1-c1ccco1	-5	-48	11	-1
Cc1ccc(SC/C(O)=C(\C#N)c2nc3ccccc3n2C)cc1	-2	-46	37*	20
Cn1c(NCc2ccccc2O)nc2ccccc21	-5	-23	-5	-6
CCOc1ccc2nc(NC(=O)C3CCCN(S(=O)(=O)c4cccs4)C3)sc2c1 (centres undefined)	75*	-61	48*	2
CCNC(=O)C1CC(=O)N(CC)C(=Nc2cc(Cl)c(O)c(Cl)c2)S1 (centres undefined)	-2	-32	4	-6
COc1ccc(Cc2nnc(N/N=C/c3ccc(O)cc3O)[nH]c2=O)cc1OC	x	23	x	2
COc1cc2nc(C3CCC3)n(NC(=O)C3CCC3)c(=O)c2cc1OC	3	-10	13	-8
CCOc1cnc(-c2ccc(OC)cc2)o1	31*	9	13	-22
O=C(NCC(c1cccnc1)N1CCOCC1)c1ccc2c(c1)OCO2 (centres undefined)	-1	-35	0	-5
COC(=O)c1cc(=O)n(Cc2ccc3c(c2)OCO3)c(=Nc2ccc(F)cc2)s1	2	16	10	-8
CC12CC3CC(C)(C1)CC(C(=O)NC1=NCCS1)(C3)C2	-2	-67	38*	2
Cc1noc(C)c1COc1ccc(C(=O)OCC(=O)NC23CC4CC(CC(C4)C2)C3)cc1	-6	-12	37*	-8
C/C(=N\OC(=O)NC1CCCCC1)c1sc(-c2ccccc2)nc1C	-2	-8	34*	-13
CC(C)(C)c1ccc(C(=O)NC(=S)NNC(=O)c2cccs2)cc1	x	67*	x	-5
O=C(COc1ccccc1Br)NCc1ccccn1	-6	-22	32*	-25
COC(=O)c1cc2sc(Cl)cc2n1CC(=O)N1CCCc2ccccc21	-8	-26	36*	6
SMILES	PostGolgi yeast	BB579 growth dn	PostGolgi ctrl	Yeast lifespan up
COc1cc(OC)nc(-n2ncc(Br)c(Br)c2=O)n1	x	-25	x	38*
CCOc1cc(/C=N/NC(N)=S)cc(Br)c1OCc1ccccc1C	3	-15	67*	-18
O=C(C1COc2ccccc2O1)N1CCN(Cc2ccc3c(c2)OCO3)CC1 (centres undefined)	65*	-53	28	1
S=C(Nc1ccc2cn[nH]c2c1)Nc1ccccc1Cl	x	-4	x	37*
O=C(C1COc2ccccc2O1)N1CCCC1 (centres undefined)	1	3	3	-9
CCCOc1ccc(/C=C/C(=O)Nc2ccc([N+](=O)[O-])cc2)cc1	7	-34	95*	-3
Cc1ccc(C)c(N2CCN(CC(=O)Nc3ccc([N+](=O)[O-])cc3C(=O)Nc3ccccc3F)CC2)c1	-5	-38	38*	-5
C=CCOc1c(OC)cc(/C=N/Nc2cccc(C(=O)O)c2)c(Br)c1Br	x	-26	x	5
CC(C)(C)c1ccc(OCc2ccc(C(=O)N/N=C/c3ccc([N+](=O)[O-])cc3)o2)cc1	3	-34	5	-13
COc1cc(C)ccc1OCCCCN1CC(C)OC(C)C1 (centres undefined)	60*	-4	33*	0
O=C(Nc1ccc2nsnc2c1)c1cccs1	-3	-29	40*	-24
COc1cc(OC)cc(C(=O)Nn2cc(C(=O)Nc3ccc(F)cc3F)c3ccccc3c2=O)c1	x	-64	x	1
Cc1cc([N+](=O)[O-])ccc1-c1ccc(C2Nc3ccccc3C(=O)N2O)o1 (centres undefined)	-5	50*	2	-14
O=C(OCCN1C(=O)c2ccccc2C1=O)c1cccs1	-5	6	5	-6
Nc1c(S(=O)(=O)c2ccccc2)c2nc3ccccc3nc2n1Cc1ccco1	-22	-38	30*	-12
